Hits are enriched below; roughly 2.8% of the tested compounds scored in any of these assays.
Rtt109 Vps75: blocks Candida albicans Rtt109/Vps75 acetyltransferase activity | Q5AAJ8 | purified Rtt109/Vps75, ThioGlo CoA-SH fluorescence, 4 h | 330,000 compounds, 0.16% hits | inhibition, % at 34.9 µM;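 active means inhibition of at least 50% in every replicate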
JMJD2C inh: inhibitors of human GASC-1 (JMJD2C) demethylase. Q9H3R0. GST-JMJD2C(1-420) H3K9me3 demethylation, DELFIA europium. 330,000 compounds, 0.069% hits. inhibition, % at 2.35 µM;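 active means more than half of a compound's replicate wells show inhibition beyond 50%, single wells judged on their own value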;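 further: signal counts dimethyl H3K9 product captured on neutravidin plate; 0% = median of DMSO wells and 100% = 0.3 times that DMSO median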
Target sequence (Q9H3R0 1-420 limits assumed): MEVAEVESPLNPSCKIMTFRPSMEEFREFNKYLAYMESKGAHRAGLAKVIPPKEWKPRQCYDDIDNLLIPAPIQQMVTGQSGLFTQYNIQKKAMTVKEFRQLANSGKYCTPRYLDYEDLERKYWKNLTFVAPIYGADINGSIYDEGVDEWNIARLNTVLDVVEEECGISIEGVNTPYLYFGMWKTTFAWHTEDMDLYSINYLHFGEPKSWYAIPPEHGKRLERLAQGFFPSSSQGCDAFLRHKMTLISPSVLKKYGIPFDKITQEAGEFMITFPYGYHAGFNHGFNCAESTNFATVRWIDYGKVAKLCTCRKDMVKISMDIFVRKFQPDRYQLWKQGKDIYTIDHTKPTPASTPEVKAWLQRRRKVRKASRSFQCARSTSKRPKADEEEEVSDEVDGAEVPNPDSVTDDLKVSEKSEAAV
NR3A LBD binder: modulates the human NR3A ligand-binding domain | Tm shift relative to glycine control, % at 25 µM | NR3A LBD differential scanning fluorimetry, Tm shift; 0% = protein alone, 100% = glycine-bound protein | 340,000 compounds, 2.5% hits | AID 1259313;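 active means melting temperature shift of at least 10% of the positive control shift, at one fixed dose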
T cell HTS: T cell immune modulators affecting CD8 T cell-vesicle binding | 2C CD8+ T cell-vesicle binding, flow cytometry; hits give low values | response (vesicle binding), % at 7 µM | 330,000 compounds, 0.068% hits;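 active means response, share of CD8 T cells binding vesicles, and their 90th percentile fluorescence all below set limits, cut at about 80% in these data, passing the limit was not always enough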;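 further: values below 100% mean blocked vesicle binding to the CD8+ T cells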
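incubation = binding step 1.5 h, 37 °C, antibody labelling 20 min, ice | test system = 2C mouse CD8+ T cells | read-out basis = percent CD8+ FL2 mean versus row control | controls = Peptide-free naked vesicles (low) and QL9 vesicles with 0.7% DMSO vehicle (high) | detection = flow cytometry of vesicle-bound cells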
* marks the source's active call; other numbers are inactive results.

Screening O=C(Nc1ccc(NC(=O)c2cccs2)cc1)c1ccco1 returned JMJD2C inh 5.0, NR3A LBD binder 20.2* and T cell HTS 392.3.
`Cc1ccc(CNC(=O)Cn2cnc(C(=O)Nc3ccc(C)c(C)c3)n2)o1` gave Rtt109 Vps75 -2.2 and NR3A LBD binder 0.3.
Screening Cc1occc1C(=O)N/N=C/c1ccc(-c2ccccc2)cc1 returned Rtt109 Vps75 -13.4, JMJD2C inh 14.4, NR3A LBD binder 7.1 and T cell HTS 254.3.
COc1ccc(CCN2CC(C(=O)N(C)CC(=O)Nc3ccc(F)c(F)c3F)CC2=O)cc1OC (stereo unspecified) was read as Rtt109 Vps75 2.4 and NR3A LBD binder 0.5.
Screening O=C(Nc1ccccc1)Nc1sccc1-c1nc2ccccc2s1 returned Rtt109 Vps75 7.8, JMJD2C inh 3.3, NR3A LBD binder 21.5* and T cell HTS inactive.
Screening Nc1c(Br)cc(Br)c2c1-c1ccc([N+](=O)[O-])cc1C2 returned Rtt109 Vps75 0.6 and NR3A LBD binder 4.3.
For C=CCC[C@@H](Cc1ccc(F)cc1)C(=O)OCCNC(=O)[C@@H](CC=C)CC(=O)N[C@H](CO)Cc1ccccc1 the results were Rtt109 Vps75 8.5, NR3A LBD binder -1.4 and T cell HTS 239.8.
For O=c1c2ccccc2[nH]c2ccc(F)cc12 the results were Rtt109 Vps75 -5.3, JMJD2C inh 15.9, NR3A LBD binder 11.4* and T cell HTS 364.2.
Cc1cccnc1NC(=O)c1csnn1 was read as Rtt109 Vps75 -2.2, JMJD2C inh 27.8, NR3A LBD binder 10.3* and T cell HTS 175.9.
Fc1ccc(Nc2nc(NCc3ccco3)c3ccccc3n2)cc1 was read as Rtt109 Vps75 -1.6, JMJD2C inh 52.4, NR3A LBD binder 10.2* and T cell HTS 677.1.
For COc1ccc2cc(C(=O)N/N=C/c3cc(OC)c(OC)c(OC)c3)[nH]c2c1 the results were Rtt109 Vps75 -13.3, JMJD2C inh 8.3, NR3A LBD binder 18.8* and T cell HTS 72.9.
For O=C(NCCc1ccc(Cl)cc1)Nc1cccc(Cl)c1 the results were Rtt109 Vps75 7.6, JMJD2C inh -19.7, NR3A LBD binder 20.5* and T cell HTS 852.2.
For CC(C)C(OC(=O)c1nsc(Cl)c1Cl)C(=O)NC1CCCCC1 (stereo unspecified) the results were Rtt109 Vps75 3.1, JMJD2C inh -5.1, NR3A LBD binder -0.8 and T cell HTS 201.6.
For Cc1ccc(NC(=S)NC(=O)c2ccc(-c3ccc(Cl)cc3)o2)c(O)c1 the results were Rtt109 Vps75 7.0, JMJD2C inh -13.0, NR3A LBD binder 33.7* and T cell HTS 311.0.
Screening NS(=O)(=O)c1ccc(S(=O)(=O)N2CCCC2)cc1 returned Rtt109 Vps75 -4.6, JMJD2C inh 1.3, NR3A LBD binder -2.5 and T cell HTS 278.7.
Cc1ccc(NS(=O)(=O)c2cc([N+](=O)[O-])ccc2NNC(=S)Nc2cccc(Cl)c2)c(C)c1 was read as Rtt109 Vps75 -0.4, JMJD2C inh 22.8, NR3A LBD binder -11.1 and T cell HTS 300.2.
`CCOC(=O)c1nn(-c2ccccc2)cc1O` gave Rtt109 Vps75 -1.4, JMJD2C inh 73.2, NR3A LBD binder 10.3* and T cell HTS 511.4.
Clc1ccc(Nc2ccc(Cl)nn2)cc1 was read as Rtt109 Vps75 -2.3, JMJD2C inh -11.1, NR3A LBD binder 24.3* and T cell HTS 985.0.
O=C(NCc1cccc(F)c1)c1ccc(N2C(=O)Cn3c(cc4sccc43)C2=O)cc1 was read as Rtt109 Vps75 3.7, JMJD2C inh -1.8, NR3A LBD binder 17.2* and T cell HTS 339.5.
NCCCNc1nc(N)c([N+](=O)[O-])c(NC2CCCCC2)n1 was read as Rtt109 Vps75 -10.5, JMJD2C inh -11.3, NR3A LBD binder 6.3 and T cell HTS 183.1.
CC1CC(C)(C)CC2(C1)NC(=O)N(CC(=O)Nc1ccc3[nH]c(=O)[nH]c3c1)C2=O (stereo unspecified) was read as Rtt109 Vps75 1.2, JMJD2C inh 4.9, NR3A LBD binder -0.3 and T cell HTS 171.0.
COCCn1c(=NC(=O)c2cc(Cl)sc2Cl)sc2cc(S(N)(=O)=O)ccc21 was read as Rtt109 Vps75 -0.3, JMJD2C inh -3.8, NR3A LBD binder 27.6* and T cell HTS 207.4.
Screening CCOCCn1ccc2c(OCC(=O)Nc3cc(OC)ccc3OC)cccc2c1=O returned Rtt109 Vps75 -3.2, JMJD2C inh -3.5, NR3A LBD binder 11.4* and T cell HTS 380.4.
O=[N+]([O-])c1cccc(/C=C/c2nc(C=Nc3ccc4ccccc4c3)c(O)o2)c1 was read as Rtt109 Vps75 18.7, NR3A LBD binder 11.1* and T cell HTS 276.9.
For O=C(/C=C/c1ccco1)NC(=S)Nc1nc(-c2ccc3ccccc3c2)cs1 the results were Rtt109 Vps75 3.0, JMJD2C inh -13.5, NR3A LBD binder 33.0* and T cell HTS 302.3.
COC(=O)c1cc(NC(=O)Cc2cccs2)cc(C(=O)OC)c1 was read as Rtt109 Vps75 -1.3, JMJD2C inh -28.2, NR3A LBD binder -0.3 and T cell HTS 274.9.
For O=C(O)c1cccnc1SCC(=O)C12CC3CC(CC(C3)C1)C2 the results were Rtt109 Vps75 -0.3, JMJD2C inh -1.5, NR3A LBD binder 3.8 and T cell HTS 319.5.
`O=C(Nc1cccc(C(F)(F)F)c1)NC1CCN(S(=O)(=O)c2ccc(F)cc2)CC1` gave Rtt109 Vps75 -4.4, JMJD2C inh 13.4, NR3A LBD binder 19.2* and T cell HTS 354.9.
Screening COc1ccc2cc(-c3csc(-c4cccnc4)n3)ccc2c1 returned Rtt109 Vps75 -1.9, JMJD2C inh 13.8, NR3A LBD binder 25.9* and T cell HTS 348.0.
CSCC(C)N1CCC(N2CCC(C(=O)NCc3ccccn3)CC2)CC1 (stereo unspecified) was read as Rtt109 Vps75 -4.5, JMJD2C inh -4.6, NR3A LBD binder 0.6 and T cell HTS 336.0.
Screening C=CCn1c(COc2ccc(F)cc2)nnc1SCC(=O)NC1CC1 returned Rtt109 Vps75 -4.3, JMJD2C inh -4.4, NR3A LBD binder 0.3 and T cell HTS 662.8.
COCCn1c(=NC(=O)c2ccc(S(=O)(=O)N3CCc4ccccc4C3)cc2)sc2cc(S(N)(=O)=O)ccc21 was read as Rtt109 Vps75 2.4, JMJD2C inh -1.1, NR3A LBD binder 25.2* and T cell HTS 270.2.
`COC(=O)C(C(=O)N1CCN(C)CC1)C1CCCCCC1` (stereo unspecified) gave Rtt109 Vps75 7.7, NR3A LBD binder 12.5* and T cell HTS 261.6.
Screening C/C(Sc1nnc(Cc2ccccc2)o1)=C(\O)c1ccccc1 returned Rtt109 Vps75 -1.3 and NR3A LBD binder 5.5.
CCOC(=O)Nc1sc(=S)n(C)c1C was read as Rtt109 Vps75 1.4, JMJD2C inh 7.8, NR3A LBD binder 3.3 and T cell HTS 171.9.
